By MIC is commonly meant the least concentration at which growth counts as inhibited. Read a low MIC as inhibition by little substance.

Converted amounts (≈) assume the structure as drawn. Bounds are passed on as bounds.

This note sets out measurements from ChEMBL document CHEMBL5356992, “New nitazoxanide derivatives: design, synthesis, biological evaluation, and molecular docking studies as antibacterial and antimycobacterial agents” (RSC Med Chem, 2023).

For one data set, the system named is Helicobacter pylori. Kind of data set: Antibacterial activity against Helicobacter pylori ATCC 700392 by broth microdilution method. It counts as functional. Summed up: (§1)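 CLSI broth microdilution on wild-type strains. E. coli ATCC 8739, P. aeruginosa ATCC 27853 and K. pneumoniae ATCC 10031 served as Gram-negatives. S. aureus ATCC 6538 and E. faecalis ATCC 19433 served as Gram-positives. H. pylori ATCC 700392 was tested as the […]. Ciprofloxacin was the reference drug. MIC is given in μM as the mean of three experiments.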
A general note: Dilution methods test growth across graded concentrations, often in twofold steps.

Data set [1] has as its system Klebsiella pneumoniae. Kind of data set: Antibacterial activity against Klebsiella pneumoniae ATCC 10031 by broth microdilution method. Type of data set: functional. The essentials: as §1
Data set [2] deals with Escherichia coli. Nature of the data set: Antibacterial activity against Escherichia coli ATCC 8739 by broth microdilution method. It counts as functional. The essentials:
as §1

For data set [3], the system named is Pseudomonas aeruginosa. Nature of the data set: Antibacterial activity against Pseudomonas aeruginosa ATCC 27853 by broth microdilution method. Type of data set: functional. Summed up:
as §1

The subject of data set [4] is Staphylococcus aureus. Nature of the data set: Antibacterial activity against Staphylococcus aureus ATCC 6538 by broth microdilution method. Type of data set: functional. Summed up: as §1
Data set [5] deals with Enterococcus faecalis. Kind of data set: Antibacterial activity against Enterococcus faecalis ATCC 19433 by broth microdilution method. Type of data set: functional. The essentials: as §1
Data set [6] deals with Staphylococcus aureus. Nature of the data set: Potency index, ratio of nitazoxanide MIC to test compound MIC for antibacterial activity against Staphylococcus aureus ATCC 6538. Type of data set: functional.
Data set [7] concerns Mycobacterium tuberculosis. Kind of data set: Antimycobacterial activity against Mycobacterium tuberculosis H37Rv incubated for 7 days by alamar blue assay. Type of data set: functional. The settings on record: 168 h, time 7 day. Summed up:
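Two-fold serial dilutions in 7H9-S, with growth and sterile controls, incubated at 37 °C for 7 days. Alamar Blue then added and incubated overnight. MIC is the lowest concentration preventing the blue-to-pink change. Means of three experiments.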

For data set [8], the system named is Pseudomonas aeruginosa. Kind of data set: Potency index, ratio of nitazoxanide MIC to test compound MIC for antibacterial activity against Pseudomonas aeruginosa ATCC 27853. It counts as functional.
In data set [9] the test system is Escherichia coli. Kind of data set: Potency index, ratio of nitazoxanide MIC to test compound MIC for antibacterial activity against Escherichia coli ATCC 8739. It counts as functional.
The test system of data set [10] is Enterococcus faecalis. Nature of the data set: Potency index, ratio of nitazoxanide MIC to test compound MIC for antibacterial activity against Enterococcus faecalis ATCC 19433. It counts as functional.
For data set [11], the system named is Klebsiella pneumoniae. Kind of data set: Potency index, ratio of nitazoxanide MIC to test compound MIC for antibacterial activity against Klebsiella pneumoniae ATCC 10031. Type of data set: functional.
Another data set concerns RAW264.7. Kind of data set: Cytotoxicity against mouse RAW264.7 cells at 25 ug/ml incubated for 48 hrs by MTT assay. As to conditions: raw264.7, 48 h, at 25 µg/mL. Type of data set: toxicity, cell-based. Summed up:
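RAW 264.7 mouse macrophages were grown in RPMI with 10% FBS plus penicillin/streptomycin to 80–90% confluency. About 5000 cells/well were seeded on poly-L-lysine-coated plates and held 24 h at 37 °C, 5% CO2. Compound was added at 25 μg mL−1 for 48 h at 37 °C. MTT (0.5 mg mL−1) was added for 3 h, and formazan was read at 595 and 625 nm. Result is % inhibition.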
A general note: Tetrazolium assays rely on reduction of a dye to a coloured formazan, in cell work by metabolically active cells.

The nature of data set [12]: Selectivity index, ratio of cytotoxicity against mouse RAW264.7 cells to MIC for Mycobacterium tuberculosis H37Rv. It counts as toxicity, cell-based. The settings on record: read-out: Selectivity Index. Summed up:
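SI is cytotoxicity divided by the MABA MIC (μg mL⁻¹) against H37Rv. For cytotoxicity, RAW 264.7 cells were grown in RPMI with 10% FBS and penicillin/streptomycin. About 5000 cells per well were seeded on poly-L-lysine plates and held 24 h at 37 °C, 5% CO2. Compounds were added at 25 μg mL⁻¹ for 48 h, then MTT (0.5 mg mL⁻¹) for 3 h. Formazan was read at 595/625 nm and reported as % inhibition.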

For `O=C(Nc1ncc([N+](=O)[O-])s1)c1ccccc1O` [TIZOXANIDE], the MIC against Helicobacter pylori is 11.3 µM (≈ 3 µg/mL); against Klebsiella pneumoniae [1] it was 241 µM (≈ 64 µg/mL); against Escherichia coli [2], 181 µM (≈ 48 µg/mL); with Pseudomonas aeruginosa [3], 362 µM (≈ 96 µg/mL); against Staphylococcus aureus [4], 151 µM (≈ 40 µg/mL); in the data set on Enterococcus faecalis [5] it was 136 µM (≈ 36 µg/mL).
`O=C(Nc1ncc([N+](=O)[O-])s1)c1ccc(-n2cc(CN3CCCC3)nn2)cc1O`: the MIC against Helicobacter pylori is 19.2 µM (≈ 8 µg/mL); in the data set on Klebsiella pneumoniae [1], 12 µM (≈ 5 µg/mL); in the data set on Escherichia coli [2] it was 6.01 µM (≈ 2.5 µg/mL); in the data set with Pseudomonas aeruginosa [3] it was 7.22 µM (≈ 3 µg/mL); in [7], above 25 µg/mL; in the data set with Staphylococcus aureus [4] it was 3.61 µM (≈ 1.5 µg/mL). Further, the Ratio in the data set with Staphylococcus aureus [6] is recorded as 25; in the data set on Pseudomonas aeruginosa [8] it was above 50.
`Cc1ccc2c(c1)C(=O)C(=O)N2Cc1cn(-c2ccc(C(=O)Nc3ncc([N+](=O)[O-])s3)c(O)c2)nn1`: the MIC in the data set on Helicobacter pylori was 2.96 µM (≈ 1.5 µg/mL); with Klebsiella pneumoniae [1], 3.95 µM (≈ 2 µg/mL); in the data set on Escherichia coli [2], 1.48 µM (≈ 0.748 µg/mL); with Pseudomonas aeruginosa [3], 7.91 µM (≈ 4 µg/mL); in data set [7] it was above 25 µg/mL; with Staphylococcus aureus [4], 506 µM (≈ 256 µg/mL). The compound also registered an MIC in the data set with Enterococcus faecalis [5] of 5.93 µM (≈ 3 µg/mL). Moreover, the Ratio in the data set with Escherichia coli [9] is 20; in the data set on Enterococcus faecalis [10], 25; in the data set with Klebsiella pneumoniae [11] it was “<=20”.
`CO[C@H]1/C=C/O[C@@]2(C)Oc3c(C)c(O)c4c(O)c(c(/C=N/N5CCN(C)CC5)c(O)c4c3C2=O)NC(=O)/C(C)=C\C=C\[C@H](C)[C@H](O)[C@@H](C)[C@@H](O)[C@@H](C)[C@H](OC(C)=O)[C@@H]1C` [RIFAMPIN] came in with an MIC in data set [7] of 0.1 µg/mL (≈ 0.122 µM).
Turning to `O=C(Nc1ncc([N+](=O)[O-])s1)c1ccc(-n2cc(-c3ccccc3)nn2)cc1O`, the MIC with Helicobacter pylori is 14.7 µM (≈ 6 µg/mL); against Klebsiella pneumoniae [1], 39.2 µM (≈ 16 µg/mL); in data set [7] it was above 25 µg/mL; against Staphylococcus aureus [4] it was 29.4 µM (≈ 12 µg/mL); against Enterococcus faecalis [5], 19.6 µM (≈ 8 µg/mL).
As to `O=C(Nc1ncc([N+](=O)[O-])s1)c1ccc(-n2cc(CSc3nc4ccccc4s3)nn2)cc1O`, the MIC was 15.6 µM (≈ 8 µg/mL) against Helicobacter pylori; 23.4 µM (≈ 12 µg/mL) with Klebsiella pneumoniae [1]; 3.9 µM (≈ 2 µg/mL) in the data set on Escherichia coli [2]; 31.3 µM (≈ 16 µg/mL) against Pseudomonas aeruginosa [3]; above 25 µg/mL in [7]; 3.9 µM (≈ 2 µg/mL) in the data set on Staphylococcus aureus [4]. The values for the Ratio with Escherichia coli [9] and with Staphylococcus aureus [6] were 20 and 25, respectively.
Take `COc1ccc2c(c1)C(=O)C(=O)N2Cc1cn(-c2ccc(C(=O)Nc3ncc([N+](=O)[O-])s3)c(O)c2)nn1`: the MIC against Helicobacter pylori was 9.58 µM (≈ 5 µg/mL); in the data set on Klebsiella pneumoniae [1], 491 µM (≈ 256 µg/mL); against Escherichia coli [2], 15.3 µM (≈ 8 µg/mL); in [7] it was above 25 µg/mL; with Staphylococcus aureus [4], 92 µM (≈ 48 µg/mL); with Enterococcus faecalis [5] it was 184 µM (≈ 96 µg/mL).
Take `O=C(O)c1cn(-c2ccc(C(=O)Nc3ncc([N+](=O)[O-])s3)c(O)c2)nn1`: the MIC came out at 21.2 µM (≈ 8 µg/mL) against Helicobacter pylori; 15.9 µM (≈ 6 µg/mL) against Klebsiella pneumoniae [1]; 6.64 µM (≈ 2.5 µg/mL) in the data set with Escherichia coli [2]; 10.6 µM (≈ 4 µg/mL) against Pseudomonas aeruginosa [3]; 25 µg/mL (≈ 66.4 µM) in data set [7]; 85 µM (≈ 32 µg/mL) in the data set on Staphylococcus aureus [4]. Further, in the data set with RAW264.7, the Cell growth inhibition amounted to 27.5%. In [12], the selectivity ratio is 1.
Turning to `[N-]=[N+]=Nc1ccc(C(=O)Nc2ncc([N+](=O)[O-])s2)c(O)c1`, the MIC in the data set with Helicobacter pylori is 104 µM (≈ 32 µg/mL); against Klebsiella pneumoniae [1], 313 µM (≈ 96 µg/mL); against Escherichia coli [2], 4.89 µM (≈ 1.5 µg/mL); in data set [7], 3.12 µg/mL (≈ 10.2 µM); against Staphylococcus aureus [4], 9.79 µM (≈ 3 µg/mL); in the data set on Enterococcus faecalis [5] it was 26.1 µM (≈ 8 µg/mL). Besides, the Cell growth inhibition in the data set on RAW264.7 amounted to 28.53%. In addition, the Ratio with Escherichia coli [9] came out at 20. The selectivity ratio in data set [12] is 8.
On to `O=C(O)c1cn(C2CC2)c2cc(N3CCNCC3)c(F)cc2c1=O` [CIPROFLOXACIN], for which the MIC with Helicobacter pylori came to 1.5 µM (≈ 0.497 µg/mL); against Klebsiella pneumoniae [1], 9.05 µM (≈ 3 µg/mL); with Escherichia coli [2] it was 0.3 µM (≈ 0.0994 µg/mL); in the data set on Pseudomonas aeruginosa [3], 4.53 µM (≈ 1.5 µg/mL); against Staphylococcus aureus [4], 3.01 µM (≈ 0.997 µg/mL); with Enterococcus faecalis [5] it was 6.03 µM (≈ 2 µg/mL).
As for `O=C(Nc1ncc([N+](=O)[O-])s1)c1ccc(-n2cc(CN3CCOCC3)nn2)cc1O`, the MIC is 9.27 µM (≈ 4 µg/mL) with Helicobacter pylori; 18.5 µM (≈ 8 µg/mL) in the data set with Klebsiella pneumoniae [1]; 1190 µM (≈ 512 µg/mL) in the data set on Escherichia coli [2]; 148 µM (≈ 64 µg/mL) against Pseudomonas aeruginosa [3]; above 25 µg/mL in data set [7]; 6.95 µM (≈ 3 µg/mL) in the data set with Staphylococcus aureus [4]. In the data set on Staphylococcus aureus [6], the Ratio was found to be 25.
In the case of `O=C(Nc1ncc([N+](=O)[O-])s1)c1ccc(-n2cc(CN3C(=O)C(=O)c4cc(F)ccc43)nn2)cc1O`, the MIC with Helicobacter pylori was 3.92 µM (≈ 2 µg/mL); against Pseudomonas aeruginosa [3], 7.85 µM (≈ 4 µg/mL); in data set [7], above 25 µg/mL; against Staphylococcus aureus [4], 15.7 µM (≈ 8 µg/mL); in the data set with Enterococcus faecalis [5], 4.9 µM (≈ 2.5 µg/mL). Further, the Ratio is 25 in the data set with Enterococcus faecalis [10] and above 50 in the data set with Pseudomonas aeruginosa [8].
